Sampled rows, rich in hits. Any-hit rate of the full collection: about 9.4%.
CSC inhib: blocks cancer stem cells. cancer stem cell-like cells viability, luminescence. inhibition, % at 7.5 µM. 300,000 compounds, 1.1% hits; in the data active means inhibition above about 75%; inconclusive means no clear call, values can overlap the other calls; tested in HMLE shEcad cells
SKKanGAS inh: inhibitors of SKKanGAS S. pyogenes growth in kanamycin (SK-promoter or general growth effect); BacTiter-Glo, 6 h; inhibition, % at 7.5 µM; 300,000 compounds, 1.3% hits; AID 1662;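 active means mean replicate score, as percent of positive control median, at least 50; inconclusive means mean below 50 but one replicate at or above 50; inactive means mean and every replicate below 50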;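 further: strain carries kanamycin resistance gene driven by streptokinase promoter and grows in 40 µg/ml kanamycin; loss of luminescence reflects streptokinase promoter inhibition or plain growth inhibition; 0% = median of DMSO wells and 100% = positive control at its reference dose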
Mdm2-MdmX inh: inhibitors of human Mdm2/MdmX interaction | 330,000 compounds, 3% hits | AID 485346 | inhibition, % at 8 µM | SaOS-2 split-luciferase Mdm2/MdmX complementation, luminescence | O15151+Q00987;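 active means inhibition of at least 50% at 8 µM in the primary screen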
Beta cell apopt: blocks beta cell apoptosis; protection from apoptosis, % (no concentration beside the values); AID 435005; INS-1E cytokine-induced death, ATP luminescence, 48 h; percent of positive-control rescue, neutral wells zero; 300,000 compounds, 0.8% hits;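 active means Every replicate reaches about 75%, or at least half do and their mean reaches it too, limit read from the data; inconclusive means At least half of replicates reach the limit but their mean does not; inactive means Under half of replicates reach the limit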;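 further: 0% = cytokine-treated negative control wells and 100% = positive control rescue; higher means more ATP so stronger rescue from cytokine killing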
T cruzi repl: blocks replication of Trypanosoma cruzi | T. cruzi beta-gal in NIH3T3, luminescence, 90 h | inhibition, % (concentration not given with the values) | 300,000 compounds, 1.4% hits;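 active means mean inhibition across valid replicates above about 55%, limit read from the data; inconclusive means mean below that limit but half or more replicates reach it; inactive means mean below it, under half of replicates reach it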;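 further: signal also drops with host cell toxicity which is not excluded here; 0% = plate median of DMSO wells and 100% = zero luminescence signal; higher percent means less beta-gal luminescence so fewer parasites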
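System – NIH/3T3 host cells with β-galactosidase reporter T. cruzi · Doses – single 50 nL compound addition per well in DMSO · Reagent – 5000 T. cruzi trypomastigotes/well · Medium – Low-serum DMEM with 2% FBS · Timing – ≥90 h infection period, 3 h prior cell attachment · Evaluation – parasite load inhibition, % · Technique – GalScreen luminescence, 60 min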
Lmaj promast: Leishmania major promastigote growth inhibition; inhibition, % at 10 µM; Leishmania major promastigotes, resazurin fluorescence viability; 200,000 compounds, 9% hits; in the data active means inhibition above about 50%;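 further: promastigotes grown with compound for 44 hours at 28 °C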
Mdm2-MdmX conf: human Mdm2/MdmX binding inhibition, confirmed | shares compounds with Mdm2-MdmX inh | luminescent assay | inhibition, % at 8 µM | 10,000 compounds, 55% hits; in the data active means inhibition above about 40%
Full FLuc ctr: full-length luciferase inhibition in Mdm2/MdmX counter-screen; SaOS-2 full-length luciferase counterscreen, luminescence; shares compounds with Mdm2-MdmX inh; 6,200 compounds, 77% hits; inhibition, % at 8 µM;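 active means mean inhibition at 8 µM reaching about 37%, which flags the compound as non-specific, limit read from the data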;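 further: p53-null SaOS-2 cells with luciferase driven by a doxycycline-inducible promoter; compound on cells about two nights before reading with doxycycline added after day one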
* = called active by the depositor; ? = inconclusive; . = no result shown.

SMILES	CSC inhib	SKKanGAS inh	Mdm2-MdmX inh	Beta cell apopt	T cruzi repl	Lmaj promast	Mdm2-MdmX conf	Full FLuc ctr
Oc1ccccc1-c1nc(NCc2ccccc2)c2ccccc2n1	29	-3	56*	-5	11	.	33	.
CC(=O)N1c2ccc(S(=O)(=O)N3CCC(C(=O)Nc4ncccc4C)CC3)cc2CC1C (centres undefined)	4	0	11	-1	-39	.	.	.
COc1ccc(-c2nc3cnccn3c2Nc2ccc3c(c2)OCO3)cc1	-10	-2	53*	2	15	6	6	.
O=C(Nc1ccc(Cn2cccn2)cc1)c1ccc(COc2ccc(Br)cc2)cc1	3	1	19	-1	-9	-1	.	.
c1ccc(-c2ccc3[nH]ccc3c2)cc1	-4	.	-26	-5	.	.	.	.
CCCCCn1c2c(c(=N)c3ccccc31)CCC2	12	1	60*	23	59*	.	31	.
CCCCn1c(SCC(=O)NC(=O)Cc2ccccc2)nc2ccccc2c1=O	.	.	-7	-1	.	.	.	.
CCSc1nnc(-c2ccncc2)o1	-7	6	19	-7	-21	-6	.	.
Cc1ccc(C2NC(=S)NC3=C2C(=O)CC(C)(C)C3)cc1 (centres undefined)	-12	-3	-12	-1	-4	5	.	.
COc1ccc(-c2cc3c(=O)n(CC(=O)NCCCN4CCN(Cc5ccccc5)CC4)ncn3n2)cc1	-1	1	-22	57	26	.	.	.
COc1ccc(CCNc2cc(C)nc3c(-c4ccccc4OC)cnn23)cc1OC	-6	9	-4	5	5	.	.	.
CCC(NC(=S)NCc1ccc(F)cc1)c1ccc(C(C)C)cc1 (centres undefined)	52	40	76*	17	23	.	23	.
COc1ccc(C2=Nn3c([n+](C)c4ccccc43)SC2)cc1	-9	-6	60*	112*	70*	100*	38	.
CC(C)(C)n1nnnc1C(c1ccccc1F)N(Cc1ccco1)CC1CCCO1 (centres undefined)	.	-5	24	.	14	43	.	.
Cc1cc(N2CCN(C)CC2)nc2ccc(NC(=S)N3CCCCC3)cc12	.	.	.	.	53	33	.	.
Cc1ccc(NC(=O)CN2C(=O)CNC2=O)cc1	-8	-13	8	-5	-3	.	.	.
CC1(C)CC[C@@]23CC[C@]4(C)[C@@](OC2=O)(C3C1)[C@H]1O[C@H]1C1[C@@]2(C)CC[C@H](O)C(C)(C)C2CC[C@]14C (some centres undefined)	-15	2	75*	3	3	.	-5	.
COC(=O)c1c(NC(=O)CSc2ncnc3c2cnn3-c2ccccc2Cl)sc2c1CCCC2	12	-3	53*	7	22	20	13	.
N=c1n(CCN2CCCCC2)c2ccccc2n1CC(O)c1ccc(Cl)c(Cl)c1 (centres undefined)	37	6	99*	59	59*	100*	96*	56*
CC(C)CN(C#N)c1nc(N2CCOCC2)nc(N2CCOCC2)n1	10	0	51*	-4	30	6	38	70*
O=c1c2c([nH]n1-c1ccccc1)CCSC2	-28	3	4	-2	-5	.	.	.
O=C(NCCN1CCOCC1)c1ccccc1OCc1ccccc1	-7	.	12	-4	.	.	.	.
C=C(C)COc1ccc(-c2n[nH]c(C)c2-c2ccc(Br)cc2)c(O)c1	101*	99*	86*	-2	28	9	56*	51*
CC(=O)c1ccc(NC(=O)c2ccc(NC(=O)c3ccco3)cc2)cc1	-4	6	71*	-2	-5	.	13	.
Cc1cccc(N(C)S(=O)(=O)c2ccc(-c3cc(C)no3)s2)c1	14	-7	65*	7	14	.	51*	89*
SMILES	CSC inhib	SKKanGAS inh	Mdm2-MdmX inh	Beta cell apopt	T cruzi repl	Lmaj promast	Mdm2-MdmX conf	Full FLuc ctr
O=C(Cn1c2[n+](c3ccccc31)CC(O)CS2)c1ccccc1 (centres undefined)	-17	2	16	7	-9	-10	.	.
CC1SC(c2ccc(F)cc2)N(CCc2ccccc2)C1=O (centres undefined)	.	39	-36	.	-8	.	.	.
COc1ccc(-c2cc3c(=O)n(CC(=O)NCCCN4CCC(Cc5ccccc5)CC4)ncn3n2)cc1	51	2	87*	43	24	.	37	68*
CC(=O)c1ccc(NS(=O)(=O)c2ccc(C)cc2)cc1	-13	3	2	-1	2	-4	.	.
Cc1ccc(C(=O)NC(=S)N2CCN(c3ccc([N+](=O)[O-])cc3)CC2)cc1	-1	16	24	-5	-13	-8	.	.
CC(C1CC2CCC1C2)n1c(COc2ccccc2F)nnc1SCC(N)=O (centres undefined)	-22	6	33	-6	12	11	.	.
CCCCCc1ccc(OCCC[n+]2ccccc2)c(CCCCC)c1	11	40	89*	113*	75*	.	76*	22
COc1ccc(C)cc1Nc1nc(N)c2cc(OC)c(OC)cc2n1	6	-2	51*	16	35	.	15	.
COc1ccc(C(NC(=O)c2c(F)c(F)c(F)c(F)c2F)c2ccccc2)cc1 (centres undefined)	48	8	77*	3	-10	95*	-1	.
CC(=O)N(c1ccccc1)c1nnc(-c2cnc(C)cn2)s1	-6	-2	-207	0	-10	0	.	.
O=C(O)CCC(=O)N1CCc2cc(S(=O)(=O)NCc3ccc(Cl)cc3)ccc21	-2	-10	-4	-3	10	.	.	.
CC(C)=CCC/C(C)=C/CNC(=O)C[C@H]1C[C@H](C(=O)N2CCOCC2)[C@@]2(CCC3CCCC3)c3[nH]c4cc(CCC(=O)N(C)C)ccc4c3CCN2C1=O	.	.	77*	.	.	.	21	.
Cc1ccc(-n2c3nc(=O)[nH]c(=O)c-3cc3cc([N+](=O)[O-])ccc32)cc1	8	-1	58*	8	6	95*	46*	38*
CCOC(=O)c1sc(-c2ccc(Cl)cc2)nc1O	-2	20	22	-3	9	.	.	.
COCCNC(=S)NCc1ccc2[nH]c3c(c2c1)CCCC3	-1	-3	-12	.	-4	-3	.	.
CCOc1ccc(Cl)cc1CNCCNCCO	-23	1	7	-9	-4	19	.	.
CSc1nnc(NC(=O)c2nc(S(=O)(=O)Cc3ccccc3)ncc2Cl)s1	.	2	99*	.	-13	.	94*	2
CC(=O)Nc1ccc(N/C(N)=N/c2nc(C)cc(C)n2)cc1	0	-6	13	.	-19	9	.	.
C=CCNc1nc(NCC)nc(N2CCOCC2)n1	7	-1	12	5	-14	4	.	.
COc1ccc(Nc2oc(COc3ccc(OC)cc3)nc2C#N)cc1	16	23	63*	.	22	-6	80*	59*
